Measurements reported in ChEMBL document CHEMBL4325837, “Discovery of novel NO-releasing celastrol derivatives with Hsp90 inhibition and cytotoxic activities” (Eur J Med Chem, 2018).
Calls of active or inactive are those of the source. The rule behind the calls is not given here.

Assays:
MCF7 = assay: Antiproliferative activity against human MCF7 cells after 48 hrs by MTT assay; assay type: functional, cell-based; conditions: MCF7, 48 h
Outline: (§1)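 MTT assay. Cells were seeded at 5.0 × 10⁴ cells/ml in 100 μL per well and grown 24 h. They were then exposed to a range of concentrations for 48 h. MTT (5 mg/ml) was added for 4 h, the supernatant was removed and DMSO was added. OD was read at 570 nm. Assays were run in triplicate and IC50 is reported as mean ± SD, n = 3.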

HOS = assay: Antiproliferative activity against human HOS cells after 48 hrs by MTT assay; assay type: functional, cell-based; outline: as §1
A549 [1] = assay: Antiproliferative activity against human A549 cells after 48 hrs by MTT assay; assay type: functional, cell-based; conditions: A549, 48 h; outline: as §1
HepG2 = assay: Antiproliferative activity against human HepG2 cells after 48 hrs by MTT assay; assay type: functional, cell-based; conditions: HepG2, 48 h; outline: as §1
[2] = Drug metabolism in human A549 cells assessed as nitric oxide release at 4 uM measured up to 24 hrs; assay type: ADME, cell-based; conditions: a549, 24 h
Outline: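 A549 cells were seeded at 5.0 × 10⁴ cells/ml in 100 μL wells and grown 24 h at 37 °C. Hybrids were added at 4 μM for varying times, with 24 h used for the full set. NO was measured with a Nitrate/Nitrite assay kit against a standard curve, reading OD at 550 nm. Values are the mean of three independent experiments.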

A549 [3] = assay: Induction of apoptosis in human A549 cells assessed as necrotic cells at 1.2 uM after 48 hrs by Annexin V-FITC/propidium iodide staining-based flow cytometric analysis (reference value: 0.6%); assay type: functional
A549 [4] = assay: Induction of apoptosis in human A549 cells assessed as early apoptotic cells at 1.2 uM after 48 hrs by Annexin V-FITC/propidium iodide staining-based flow cytometric analysis (reference value: 0.5%); assay type: functional
A549 [5] = assay: Induction of apoptosis in human A549 cells assessed as viable cells at 1.2 uM after 48 hrs by Annexin V-FITC/propidium iodide staining-based flow cytometric analysis (reference value: 98.5%); assay type: functional; conditions: A549, 48 h, read-out: Activity
[6] = molecular target: Heat shock protein HSP90 (Homo sapiens) (UniProt P07900+P08238); assay: Inhibition of HSP90 in human A549 cells assessed as decrease in Akt phosphorylation at 2.5 uM after 24 hrs by Western blot analysis; assay type: cell-based
A549 [7] = assay: Induction of apoptosis in human A549 cells assessed as late apoptotic cells at 1.2 uM after 48 hrs by Annexin V-FITC/propidium iodide staining-based flow cytometric analysis (reference value: 0.4%); assay type: functional

SMILES | IC50 (MCF7) [nM] | IC50 (HOS) [nM] | IC50 (A549 [1]) [nM] | IC50 (HepG2) [nM] | Drug metabolism [2] | Activity (A549 [3]) [%] | Activity (A549 [4]) [%] | viability at 1.2 µM (A549 [5]) [%] | inhibition [6] | Activity (A549 [7]) [%]
CC1=C(O)C(=O)C=C2C1=CC=C1[C@@]2(C)CC[C@@]2(C)[C@@H]3C[C@](C)(C(=O)OCCCCOc4no[n+]([O-])c4S(=O)(=O)c4ccccc4)CC[C@]3(C)CC[C@]12C | 3950 | 2470 | 2460 | 3530 |  |  |  |  |  | 
CC1=C(O)C(=O)C=C2C1=CC=C1[C@@]2(C)CC[C@@]2(C)[C@@H]3C[C@](C)(C(=O)OCCOc4no[n+]([O-])c4S(=O)(=O)c4ccccc4)CC[C@]3(C)CC[C@]12C | 2760 | 1690 | 2280 | 4750 | Metabolite_Detected |  |  |  |  | 
CC1=C(O)C(=O)C=C2C1=CC=C1[C@@]2(C)CC[C@@]2(C)[C@@H]3C[C@](C)(C(=O)OCCCCO[N+](=O)[O-])CC[C@]3(C)CC[C@]12C | 3820 | 2430 | 4210 | 6080 | Metabolite_Detected |  |  |  |  | 
CC1=C(O)C(=O)C=C2C1=CC=C1[C@@]2(C)CC[C@@]2(C)[C@@H]3C[C@](C)(C(=O)O)CC[C@]3(C)CC[C@]12C [CELASTROL] | 1560 | 930 | 1430 to 1570 | 1620 |  | 5.2 | 7.8 | 75.8 | Active | 11.2
CC1=C(O)C(=O)C=C2C1=CC=C1[C@@]2(C)CC[C@@]2(C)[C@@H]3C[C@](C)(C(=O)OCCCOc4no[n+]([O-])c4S(=O)(=O)c4ccccc4)CC[C@]3(C)CC[C@]12C | 2120 | 1870 | 2890 | 4530 |  |  |  |  |  | 
NCCCOc1no[n+]([O-])c1S(=O)(=O)c1ccccc1 |  |  | 25500 |  |  |  |  |  |  | 
